According to publication PMC6220361 (Molecular Pharmaceutics, 2018):
Like-named read-outs stand apart in the source and are kept apart here.

Legend:
SP1–7 binding site [1] = assay: Dynamic PET imaging, blocking experiments; assay type: in vivo, Wistar rats
Outline: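 Healthy male Wistar rats (200–320 g) under isoflurane (3% induction, 1–2.5% maintenance, in oxygen). A 5 min CT or 15 min MRI preceded the i.v. tail-vein tracer bolus and a 60 min dynamic PET scan. Blockers were SP1–7 (5% DMSO in saline), 185 nmol·kg–1 i.p. 15 min before, or the unlabeled tracer analogue (20% EtOH in saline), 3 μmol·kg–1 slow i.v. 3 or 20 min before. Read-out was manual brain/spinal cord ROI SUV ± SD.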

SP1–7 binding site [2] = conditions: rat spinal cord membranes preparation; cited from earlier work
Caco-2 cell monolayer = conditions: cited from earlier work
SP1–7 binding site [3] = conditions: read-out: binding; rat ventral tegmental area; cited from earlier work
[4] = mouse plasma; cited from earlier work
[5] = blocker i.p. 185 nmol·kg^–1, 15 min prior to tracer
[6] = self-blocking, i.v. 3 μmol·kg^–1, 3 min prior to tracer

## NC(=O)[C@H](Cc1ccccc1)NC(=O)OCc1ccccc1 [compound 1, (S)-Benzyl (1-Amino-1-oxo-3-phenylpropan-2-yl)carbamate]
SP1–7 binding site [1]; blocker i.v. 3 μmol·kg^–1, 20 min prior to tracer
  blocking of [^11C]1 brain uptake: did not block brain uptake
SP1–7 binding site [1]; self-blocking, 3 or 20 min prior to tracer injection
  blocking of [^11C]1 spinal cord uptake: did not show any blocking
SP1–7 binding site [2]
  Ki: 5.2 nM

## H-Arg-Pro-Lys-Pro-Gln-Gln-Phe-OH (H-RPKPQQF-OH) [SP1–7]
Caco-2 cell monolayer
  permeability: failed to display any measurable permeability
SP1–7 binding site [3]
  Ki: 3.9 nM
SP1–7 binding site [1]; [5]
  blocking of [^11C]1 brain uptake: did not block brain uptake
  blocking of [^11C]1 spinal cord uptake: moderate blocking
[4]
  in vitro half-life: 4.4 min

## NC(=O)[C@@H](Cc1ccccc1)NC(=O)OCc1ccccc1 [compound 2, (R)-Benzyl (1-Amino-1-oxo-3-phenylpropan-2-yl)carbamate]
SP1–7 binding site [1]; [6]
  blocking of [^11C]2 brain uptake: did not show any blocking effect
  blocking of [^11C]2 spinal cord uptake: did not show any blocking effect
